# Published values gathered from unrelated publications.
# Each line is one published result; the experiments were not run side by side.
# ABL1 phosphorylated: Tyrosine-protein kinase ABL1, phosphorylated (ABL1, Homo sapiens, UniProt P00519)
# ABL1: Tyrosine-protein kinase ABL1 (ABL1, Homo sapiens, UniProt P00519)
# ABL1 Y253F: Tyrosine-protein kinase ABL1 (ABL1, Homo sapiens, UniProt P00519, Y253F)
# ABL1 F317I: Tyrosine-protein kinase ABL1 (ABL1, Homo sapiens, UniProt P00519, F317I)
SMILES,target,observed,mode,method,tested at,endpoint,result
C=CC(=O)N1CCC([C@@H]2CCNc3c(C(N)=O)c(-c4ccc(Oc5ccccc5)cc4)nn32)CC1,"Tyrosine-protein kinase ABL1, phosphorylated (ABL1, Homo sapiens, UniProt P00519, Q252H)",enzyme activity,inhibitor,,1 µM,inhibition,32%
C1=C/COCc2cc(ccc2OCCN2CCCC2)Nc2nccc(n2)-c2cccc(c2)COC/1,"Tyrosine-protein kinase ABL1 (ABL1, Homo sapiens, UniProt P00519, E255K)",binding,,,0.1 µM,remaining binding,23%
CCCCC(=O)Nc1ccc(-c2ccc3ncn(CCC)c(=O)c3c2)cn1,ABL1 phosphorylated,binding,,competition with immobilised ligand,0.5 µM,remaining binding,93%
[2H]c1cc(C)c(NC(=O)c2cnc(Nc3cc(N4CCCCC4)nc(C)n3)s2)c(Cl)c1,ABL1,enzyme activity,inhibitor,,10 nM,inhibition,> 90%
COc1ccc2oc(-c3ccc4nc(N)oc4c3)c/c(=N\c3ccccc3NC(=O)CCN)c2c1,ABL1 Y253F,cell-free assay,,,1 µM,remaining signal,95%
Cc1ccc(NC(=O)c2ccnc(C(F)(F)F)c2)cc1-c1cc(OCCO)nc(N2CCOCC2)c1,ABL1 F317I,binding,,,1 µM,remaining binding,85%
CC#CC(=O)N1CCC[C@H]1c1nc(-c2ccc(C(=O)Nc3ccccn3)cc2)c2c(N)nccn12,"Tyrosine-protein kinase ABL1, non-phosphorylated (ABL1, Homo sapiens, UniProt P00519, T315I)",enzyme activity,inhibitor,,1 µM,inhibition,19%
C[C@H]1CC[C@H](n2c3cnccc3c3cnc(Nc4ccc5c(n4)CCN(C(=O)CO)C5)nc32)CC1,ABL1 phosphorylated,binding,,competition with immobilised ligand,1 µM,remaining binding,100%
N#Cc1ccc(NC(=O)Nc2ccccc2)cc1,ABL1 phosphorylated,cell-free assay,,competition with immobilised ligand,25 µM,remaining binding,96%
[2H]c1cc(C)c(NC(=O)c2cnc(Nc3cc(N4CC[C@H](O)C4)nc(C)n3)s2)c(Cl)c1,ABL1,enzyme activity,inhibitor,,1 nM,inhibition,86%
CN1CCN(C(=O)c2ccc(NC(=O)Nc3ccc(N(C)c4ccnc(Nc5ccc(CS(C)(=O)=O)cc5)n4)cc3)cc2)CC1,ABL1 Y253F,binding,,,1 µM,remaining binding,20%
Cc1nc(Nc2ncc(C(=O)Nc3c(C)cccc3Cl)s2)cc(N2CC[C@H](N)C2)n1,ABL1,enzyme activity,inhibitor,,1 nM,inhibition,92%
C#Cc1cc(-c2cc(Nc3nc(N[C@@H](C)c4ccc(F)cn4)ncc3Cl)n[nH]2)ccc1C=O,"Tyrosine-protein kinase ABL1 (ABL1, Homo sapiens, UniProt P00519, H396P)",enzyme activity,inhibitor,,0.2 µM,inhibition,16.6%
COc1ccc2[nH]c3c4[nH]c5ccc(OC)cc5c4c4c(c3c2c1)C(=O)NC4=O,ABL1 F317I,binding,,,1 µM,remaining binding,87%
CO[C@@H]1[C@H](N(C)C(=O)c2ccccc2)C[C@H]2O[C@]1(C)n1c3ccccc3c3c4c(c5c6ccccc6n2c5c31)C(=O)NC4,"Tyrosine-protein kinase ABL1, phosphorylated (ABL1, Homo sapiens, UniProt P00519, M351T)",enzyme activity,inhibitor,,1 µM,inhibition,13%
Cc1nc(Nc2ncc(C(=O)Nc3c(C)cccc3Cl)s2)cc(N2CCC(O)CC2)n1,ABL1,enzyme activity,inhibitor,,1 nM,inhibition,83%
